Reference: ChEMBL document CHEMBL1177808, “Benzofuran-substituted urea derivatives as novel P2Y(1) receptor antagonists” (Bioorg Med Chem Lett, 2010)

Tests used:
[1] = target: T1, P2Y purinoceptor 1 (Homo sapiens, UniProt P47900); assay: Antagonist activity at P2Y1 expressed in HEK293 cells by FLIPR assay; format: functional, cell-based
Procedure, shortened: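 HEK-293 MSRII cells (endogenous P2Y1) grown in DMEM/F12 with 10% FBS, plated 20,000/well, cultured 48 h. Loaded with calcium 3 dye in HBSS pH 7.4 plus 2.5 mM probenecid, 1 h, 37 °C. Calcium flux read on FLIPR; IC50 from non-linear regression; at least three determinations.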

[2] = target: T1, P2Y purinoceptor 1; assay: Displacement of [33P]2-MeS-ADP from human P2Y1 receptor expressed in human U2OS cells at 10 uM by scintillation counting; format: cell-based
Procedure, shortened: (§1)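 Membranes from BacMam-transduced U2OS cells expressing human P2Y1, 0.5 µg prebound to 0.5 mg WGA-SPA beads. Radioligand 150 pM [33P]-2-MeS-ADP in 15 mM Hepes, 145 mM NaCl, 0.1 mM MgCl2, 5 mM EDTA, 5 mM KCl, with test compound dilutions or DMSO. Incubated 1 h at room temperature, centrifuged at 2000g, SPA counts read. At least three determinations.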

[3] = test system: Platelet; assay: Inhibition of ADP-mediated alpha granule release in human platelet assessed as inhibition of P-selectin expression at 10 uM by flow cytometry; format: functional
Procedure, shortened: (§2)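 Human PRP from drug-free volunteers (EDTA 10 mM, 300g 4 min), diluted 1:50 in Hepes-modified Tyrode's buffer pH 7.4. Compound or DMSO added, then immediately ADP 300 nM for 5 min. PE-anti-CD62P for 15 min, fixed 30 min in 2% paraformaldehyde, P-selectin read by flow cytometry.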

[4] = target: T1, P2Y purinoceptor 1; assay: Displacement of [33P]2-MeS-ADP from human P2Y1 receptor expressed in human U2OS cells by scintillation counting; format: cell-based; procedure, shortened: as §1
[5] = test system: Platelet; assay: Inhibition of ADP-mediated alpha granule release in human platelet assessed as inhibition of P-selectin expression by flow cytometry; format: functional, cell-based; procedure, shortened: as §2

T1 sequence (P47900 whole entry): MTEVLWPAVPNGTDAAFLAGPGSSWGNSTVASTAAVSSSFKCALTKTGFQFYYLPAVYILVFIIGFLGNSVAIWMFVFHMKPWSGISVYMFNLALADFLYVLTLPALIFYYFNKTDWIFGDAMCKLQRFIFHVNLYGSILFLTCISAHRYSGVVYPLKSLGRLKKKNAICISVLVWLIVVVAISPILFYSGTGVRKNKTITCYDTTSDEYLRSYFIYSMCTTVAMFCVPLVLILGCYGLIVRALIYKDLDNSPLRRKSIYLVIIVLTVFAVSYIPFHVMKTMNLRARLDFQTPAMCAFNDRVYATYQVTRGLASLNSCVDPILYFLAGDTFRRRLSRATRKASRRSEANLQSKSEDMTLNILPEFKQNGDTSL

SMILES	IC50 [1] [µM]	inhibition [2] [%]	inhibition at 10 µM [3] [%]	Ki [4] [µM]	IC50 [5] [µM]
O=C(Nc1ccc(OC(F)(F)F)cc1)Nc1cccc2cc(-c3ccccc3Cl)oc12	> 25				
CC(C)c1ccccc1-c1cc2cccc(NC(=O)Nc3ccc(N(C)C)cc3)c2o1	15.8				
Cc1ccc(NC(=O)Nc2cccc3cc(-c4ccccc4C(C)C)oc23)cc1C(F)(F)F	1.6	69	79		
CCCCCc1ccc(NC(=O)Nc2cccc3cc(-c4ccccc4C(C)C)oc23)cc1	0.63			0.14	
CCCCOc1ccc(NC(=O)Nc2cccc3cc(-c4ccccc4C(C)C)oc23)cc1	2			0.64	
CC(C)c1ccccc1-c1cc2cccc(NC(=O)Nc3ccc(Cl)cc3)c2o1	2			0.76	
CC(C)(C)c1ccccc1-c1cc2cccc(NC(=O)Nc3ccc(OC(F)(F)F)cc3)c2o1	4			0.4	
O=C(Nc1ccc(OC(F)(F)F)cc1)Nc1cccc2cc(-c3cccc(C(F)(F)F)c3)oc12	> 25				
CC(C)c1ccccc1-c1cc2cccc(NC(=O)Nc3ccc(OC(F)(F)F)cc3)c2o1	4		49	0.6	
CC(C)c1ccccc1-c1cc2cccc(NC(=O)Nc3ccc(C(C)(C)C)cc3)c2o1	1.3	72	100		0.3
CC(C)Oc1ccccc1-c1cc2cccc(NC(=O)Nc3ccc(OC(F)(F)F)cc3)c2o1	> 25				
CC(C)c1ccccc1-c1cc2cccc(NC(=O)Nc3cccc(C(F)(F)F)c3)c2o1	5	60			
O=C(Nc1ccc(OC(F)(F)F)cc1)Nc1cccc2cc(-c3ccccc3C(F)(F)F)oc12	6.3			2.5	
